Reference: ChEMBL document CHEMBL1126664, “Pyrazoline bisphosphonate esters as novel antiinflammatory and antiarthritic agents” (1993)

How the values were obtained:
Type in all cases: functional
Rattus norvegicus [1] = experiment: Inhibition of rat adjuvant induced polyarthritis (AIP) at the dose of 15 mg/kg in the non-njected paw
Method in brief: (§1)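 Rats received adjuvant (M. tuberculosis in mineral oil) into the left hindpaw on day 0. Compounds in sterile saline, pH 7.0, were given sc once daily for 28 days, with sc vehicle arthritic controls. Paw volume change in injected and noninjected hindpaws was measured on day 28 by mercury-displacement plethysmography.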

Rattus norvegicus [2] = experiment: Inhibition of rat adjuvant induced polyarthritis (AIP) at the dose of 15 mg/kg in the injected paw; method in brief: as §1
Mus musculus [3] = experiment: Inhibition of delayed type hypersensitivity granuloma results at 100 mg/kg in dry weight
Method in brief: (§2)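 Groups of 10 female CF-1 mice (25 g) were sensitised sc over the inguinal lymph node with mBSA emulsion in Freund's incomplete adjuvant plus dextran. Two mBSA-soaked hydroxyapatite disks were implanted per mouse. Sc dosing ran daily from implantation to day 9, then granulomas were excised for wet and dry weights. Student's paired t test.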

Mus musculus [4] = experiment: Inhibition of delayed type hypersensitivity granuloma results at 100 mg/kg in wet weight; method in brief: as §2
Rattus norvegicus [5] = experiment: Inhibition of rat adjuvant induced polyarthritis (AIP) at the dose of 100 mg/kg in the injected paw; method in brief: as §1
Mus musculus [6] = experiment: Inhibition of antigen-induced arthritis (AIA) in mice at the dose of 50 mg/kg in the non-injected paw
Mus musculus [7] = experiment: Inhibition of antigen-induced arthritis (AIA) in mice at the dose of 200 mg/kg in the non-injected paw
Mus musculus [8] = experiment: Inhibition of antigen-induced arthritis (AIA) in mice at the dose of 100 mg/kg in the non-injected paw
Rattus norvegicus [9] = experiment: Inhibition of rat adjuvant induced polyarthritis (AIP) at the dose of 100 mg/kg in the non-injected paw; method in brief: as §1
Mus musculus [10] = experiment: Inhibition of antigen induced arthritis (AIA) in mice at the dose of 50 mg/kg
Method in brief: (§3)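 Mice were immunised, boosted after 7 days, and challenged 14 days later with 200 μg mBSA in saline into the left rear stifle joint. Dosing was sc in saline at pH 7.0, 5 of 7 days, from challenge (day 0) to day 28. H&E sagittal joint sections were graded 1–5 each for soft tissue inflammation, pannus, and cartilage and bone erosion, then summed (max 20). One-way ANOVA vs vehicle.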

Rattus norvegicus [11] = experiment: Inhibition of rat adjuvant-induced polyarthritis (AIP) at the dose of 60 mg/kg in the non-injected paw; method in brief: as §1
Mus musculus [12] = experiment: Inhibition of delayed type hypersensitivity granuloma results at 50 mg/kg in wet weight; method in brief: as §2
Mus musculus [13] = experiment: Inhibition of delayed type hypersensitivity granuloma results at 25 mg/kg in dry weight; method in brief: as §2
Rattus norvegicus [14] = experiment: Inhibition of rat adjuvant induced polyarthritis (AIP) at the dose of 60 mg/kg in the injected paw; method in brief: as §1
Mus musculus [15] = experiment: Inhibition of delayed type hypersensitivity granuloma results at 25 mg/kg in wet weight; method in brief: as §2
Rattus norvegicus [16] = experiment: Inhibition of rat adjuvant-induced polyarthritis (AIP) at the dose of 5 mg/kg in the non-injected paw; method in brief: as §1
Mus musculus [17] = experiment: Inhibition of antigen induced arthritis (AIA) in mice at the dose of 100 mg/kg; method in brief: as §3
Rattus norvegicus [18] = experiment: Inhibition of rat adjuvant-induced polyarthritis (AIP) at the dose of 15 mg/kg in the non-injected paw; method in brief: as §1
Mus musculus [19] = experiment: Inhibition of delayed type hypersensitivity granuloma results at 50 mg/kg in dry weight; method in brief: as §2
Rattus norvegicus [20] = experiment: Inhibition of rat adjuvant-induced polyarthritis (AIP) at the dose of 100 mg/kg in the non-injected paw; method in brief: as §1
Rattus norvegicus [21] = experiment: Inhibition of rat adjuvant induced polyarthritis (AIP) at the dose of 5 mg/kg in the injected paw; method in brief: as §1
Mus musculus [22] = experiment: Inhibition of antigen-induced arthritis (AIA) in mice at the dose of 100 mg/kg; method in brief: as §3
Rattus norvegicus [23] = experiment: Inhibition of rat adjuvant induced polyarthritis (AIP) at the dose of 15 mg/kg in the non-injected paw; method in brief: as §1
Rattus norvegicus [24] = experiment: Inhibition of rat adjuvant-induced arthritis (AIP) at the dose of 15 mg/kg in the non-injected paw; method in brief: as §1
Rattus norvegicus [25] = experiment: Inhibition of rat adjuvant-induced arthritis (AIP) at the dose of 100 mg/kg in the non-injected paw; method in brief: as §1
Rattus norvegicus [26] = experiment: Inhibition of rat adjuvant induced arthritis (AIP) at the dose of 5 mg/kg in the non-injected paw; method in brief: as §1
Mus musculus [27] = experiment: Inhibition of antigen-induced arthritis (AIA) in mice at the dose of 25 mg/kg; method in brief: as §3
Rattus norvegicus [28] = experiment: Inhibition of rat adjuvant induced arthritis (AIP) at the dose of 60 mg/kg in the non-injected paw; method in brief: as §1
Mus musculus [29] = experiment: Inhibition of antigen-induced arthritis (AIA) in mice at the dose of 50 mg/kg; method in brief: as §3
Rattus norvegicus [30] = experiment: Inhibition of rat adjuvant induced arthritis (AIP) at the dose of 100 mg/kg in the non-injected paw; method in brief: as §1
Rattus norvegicus [31] = experiment: Inhibition of rat adjuvant induced arthritis (AIP) at the dose of 15 mg/kg in the non-injected paw; method in brief: as §1
Mus musculus [32] = experiment: Inhibition of antigen-induced arthritis (AIA) in mice at the dose of 200 mg/kg; method in brief: as §3

SMILES | inhibition in vivo at 15 mg/kg (Rattus norvegicus [2]) | inhibition in vivo at 100 mg/kg (Mus musculus [3]) | inhibition in vivo at 100 mg/kg (Mus musculus [4]) | inhibition in vivo at 100 mg/kg (Rattus norvegicus [5]) | inhibition in vivo at 100 mg/kg (Rattus norvegicus [9]) | inhibition in vivo at 100 mg/kg (Mus musculus [22]) | other results
CCOP(=O)(OCC)C1(P(=O)(OCC)OCC)CC(C(=O)C2CCCCC2)=NN1 | 9% | 31% | 33% | 16% | 29% | – | inhibition in vivo at 15 mg/kg (Rattus norvegicus [1]): 14%; inhibition in vivo at 50 mg/kg (Mus musculus [6]): 30%; inhibition in vivo at 200 mg/kg (Mus musculus [7]): 11%; inhibition in vivo at 100 mg/kg (Mus musculus [8]): 3%
CCOP(=O)(OCC)C1(P(=O)(OCC)OCC)CC(C(=O)C(C)(C)C)=NN1 | 21% | 59% | 65% | 21% | – | – | inhibition in vivo at 50 mg/kg (Mus musculus [10]): 28%; inhibition in vivo at 60 mg/kg (Rattus norvegicus [11]): 64%; inhibition in vivo at 50 mg/kg (Mus musculus [12]): 51%; inhibition in vivo at 25 mg/kg (Mus musculus [13]): 38%; inhibition in vivo at 60 mg/kg (Rattus norvegicus [14]): 38%; inhibition in vivo at 25 mg/kg (Mus musculus [15]): 46%; inhibition in vivo at 5 mg/kg (Rattus norvegicus [16]): 64%; inhibition in vivo at 100 mg/kg (Mus musculus [17]): 16%; inhibition in vivo at 15 mg/kg (Rattus norvegicus [18]): 55%; inhibition in vivo at 50 mg/kg (Mus musculus [19]): 48%; inhibition in vivo at 100 mg/kg (Rattus norvegicus [20]): 76%; inhibition in vivo at 5 mg/kg (Rattus norvegicus [21]): 27%
CCOP(=O)(OCC)C1(P(=O)(OCC)OCC)CC(C(=O)c2ccc(Cl)cc2Cl)=NN1 | 3% | 44% | 55% | 0% | 12% | 0% | inhibition in vivo at 15 mg/kg (Rattus norvegicus [23]): 38%
CCOP(=O)(OCC)C1(P(=O)(OCC)OCC)CC(C(=O)c2ccc(Cl)cc2)=NN1 | – | 33% | 28% | – | – | – | –
CCOP(=O)(OCC)C1(P(=O)(OCC)OCC)CC(C(=O)c2ccccc2)=NN1Cc1cccc(CN2N=C(C(=O)c3ccccc3)CC2(P(=O)(OCC)OCC)P(=O)(OCC)OCC)c1 | – | -31% | – | – | – | – | –
CCOP(=O)(OCC)C1(P(=O)(OCC)OCC)CC(C(=O)c2cccc(C)c2)=NN1 | 6% | 41% | 41% | 3% | – | – | inhibition in vivo at 15 mg/kg (Rattus norvegicus [24]): 54%; inhibition in vivo at 100 mg/kg (Rattus norvegicus [25]): 50%; inhibition in vivo at 100 mg/kg (Mus musculus [8]): 16%
CCOP(=O)(OCC)C1(P(=O)(OCC)OCC)CC(C(=O)c2ccccc2F)=NN1 | – | 17% | 20% | – | – | – | –
CCOP(=O)(OCC)C1(P(=O)(OCC)OCC)CC(C(=O)c2ccccc2)=NN1 | 25% | 51% | 56% | 13% | – | 48% | inhibition in vivo at 50 mg/kg (Mus musculus [12]): 33%; inhibition in vivo at 5 mg/kg (Rattus norvegicus [26]): 50%; inhibition in vivo at 25 mg/kg (Mus musculus [27]): 16%; inhibition in vivo at 60 mg/kg (Rattus norvegicus [28]): 56%; inhibition in vivo at 25 mg/kg (Mus musculus [13]): 42%; inhibition in vivo at 50 mg/kg (Mus musculus [29]): 35%; inhibition in vivo at 100 mg/kg (Rattus norvegicus [30]): 50%; inhibition in vivo at 60 mg/kg (Rattus norvegicus [14]): 23%; inhibition in vivo at 25 mg/kg (Mus musculus [15]): 36%; inhibition in vivo at 15 mg/kg (Rattus norvegicus [31]): 31%; inhibition in vivo at 200 mg/kg (Mus musculus [32]): 48%; inhibition in vivo at 50 mg/kg (Mus musculus [19]): 42%; inhibition in vivo at 5 mg/kg (Rattus norvegicus [21]): 28%
CCOP(=O)(OCC)C1(P(=O)(OCC)OCC)CC(C(=O)c2ccc(OC)cc2)=NN1 | 12% | 50% | 35% | 0% | 16% | 23% | inhibition in vivo at 15 mg/kg (Rattus norvegicus [23]): 17%
